Measured values published in ChEMBL document CHEMBL4425098, “Thiolactomycin-Based Inhibitors of Bacterial β-Ketoacyl-ACP Synthases with in Vivo Activity” (J Med Chem, 2016).

Assay: Binding affinity to Mycobacterium tuberculosis FabB C171Q mutant expressed in Mycobacterium smegmatis MC2 155 by intrinsic tryptophan fluorescence quenching-based fluorimetric method
Summary of the method: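 Kd by quenching of intrinsic tryptophan fluorescence (excitation 280 nm, emission 337 nm). Inhibitor stocks in DMSO or buffer were titrated into 1 μM His-tag-purified enzyme in 50 mM Tris-HCl, 150 mM NaCl, 1 mM DTT, pH 8.5. mtFabB was expressed in M. smegmatis MC²155; saFabF was expressed in E. coli BL21(DE3) pLysS.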

| SMILES | Ki [µM] |
| --- | --- |
| C=C/C(C)=C/[C@@]1(C)SC(=O)C=C1OCC(=O)NCCN=[N+]=[N-] | > 200 |
| C=C/C(C)=C/[C@@]1(C)SC(=O)C=C1OCC(=O)NCCNC(=O)OC(C)(C)C | > 200 |
| C=C/C(C)=C/[C@@]1(C)SC(=O)C(C)=C1O [THIOLACTOMYCIN] | 175 |
